Data published in ChEMBL document CHEMBL2086252, “Syntheses and evaluation of anticonvulsant activity of novel branched alkyl carbamates” (J Med Chem, 2012).
The source made the active and inactive calls. The calls are words filed in the database; no cut-off is given here.

Tests used:
[1] = system: Mus musculus; assay: Anticonvulsant activity in albino CF1 mouse assessed as protection against subcutaneous metrazol-induced seizures at 30 mg/kg, ip after 0.5 hrs; format: functional, organism-based; parameters: dose 30 mg/kg
In short: (§1)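 Mice dosed ip at 30, 100 or 300 mg/kg, then tested 0.5 h and 4 h after administration in the MES or scMet test. Protection was recorded as animals protected over animals tested. Neurotoxicity was recorded as motor impairment or sedation, as animals affected over animals tested.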

[2] = system: Mus musculus; assay: Anticonvulsant activity in albino CF1 mouse assessed as protection against subcutaneous metrazol-induced seizures at 100 mg/kg, ip after 0.5 hrs; format: functional, organism-based; parameters: dose 100 mg/kg; in short: as §1
[3] = system: Mus musculus; assay: Anticonvulsant activity in albino CF1 mouse assessed as protection against subcutaneous metrazol-induced seizures at 300 mg/kg, ip after 0.5 hrs; format: functional, organism-based; parameters: dose 300 mg/kg; in short: as §1
[4] = system: Mus musculus; assay: Anticonvulsant activity in albino CF1 mouse assessed as protection against subcutaneous metrazol-induced seizures at 30 mg/kg, ip after 4 hrs; format: functional, organism-based; parameters: dose 30 mg/kg; in short: as §1
[5] = system: Mus musculus; assay: Anticonvulsant activity in albino CF1 mouse assessed as protection against subcutaneous metrazol-induced seizures at 100 mg/kg, ip after 4 hrs; format: functional, organism-based; parameters: dose 100 mg/kg; in short: as §1
[6] = system: Mus musculus; assay: Anticonvulsant activity in albino CF1 mouse assessed as protection against subcutaneous metrazol-induced seizures at 300 mg/kg, ip after 4 hrs; format: functional, organism-based; parameters: dose 300 mg/kg; in short: as §1
[7] = system: Mus musculus; assay: Anticonvulsant activity in albino CF1 mouse assessed as protection against maximal electroshock-induced seizures at 30 mg/kg, ip after 0.5 hrs; format: functional, organism-based; parameters: dose 30 mg/kg; in short: as §1
[8] = system: Mus musculus; assay: Anticonvulsant activity in albino CF1 mouse assessed as protection against maximal electroshock-induced seizures at 300 mg/kg, ip after 0.5 hrs; format: functional, organism-based; parameters: dose 300 mg/kg; in short: as §1
[9] = system: Mus musculus; assay: Anticonvulsant activity in albino CF1 mouse assessed as protection against maximal electroshock-induced seizures at 30 mg/kg, ip after 4 hrs; format: functional, organism-based; parameters: dose 30 mg/kg; in short: as §1
[10] = system: Mus musculus; assay: Anticonvulsant activity in albino CF1 mouse assessed as protection against maximal electroshock-induced seizures at 100 mg/kg, ip after 4 hrs; format: functional, organism-based; parameters: dose 100 mg/kg; in short: as §1
[11] = system: Mus musculus; assay: Anticonvulsant activity in albino CF1 mouse assessed as protection against maximal electroshock-induced seizures at 300 mg/kg, ip after 4 hrs; format: functional, organism-based; parameters: dose 300 mg/kg; in short: as §1
[12] = system: Mus musculus; assay: Neurotoxicity in albino CF1 mouse assessed as minimal motor impairment at 30 mg/kg, ip after 0.5 hrs by rotarod test; format: toxicity, organism-based; parameters: dose 30 mg/kg, route intraperitoneal; conditions: in vivo; in short: as §1
[13] = system: Mus musculus; assay: Neurotoxicity in albino CF1 mouse assessed as minimal motor impairment at 100 mg/kg, ip after 0.5 hrs by rotarod test; format: toxicity, organism-based; parameters: dose 100 mg/kg, route intraperitoneal; conditions: in vivo; in short: as §1
[14] = system: Mus musculus; assay: Neurotoxicity in albino CF1 mouse assessed as minimal motor impairment at 300 mg/kg, ip after 0.5 hrs by rotarod test; format: toxicity, organism-based; parameters: dose 300 mg/kg, route intraperitoneal; conditions: in vivo; in short: as §1
[15] = system: Mus musculus; assay: Neurotoxicity in albino CF1 mouse assessed as minimal motor impairment at 30 mg/kg, ip after 4 hrs by rotarod test; format: toxicity, organism-based; parameters: dose 30 mg/kg, route intraperitoneal; conditions: in vivo; in short: as §1
[16] = system: Mus musculus; assay: Neurotoxicity in albino CF1 mouse assessed as minimal motor impairment at 100 mg/kg, ip after 4 hrs by rotarod test; format: toxicity, organism-based; parameters: dose 100 mg/kg, route intraperitoneal; conditions: in vivo; in short: as §1
[17] = system: Mus musculus; assay: Neurotoxicity in albino CF1 mouse assessed as minimal motor impairment at 300 mg/kg, ip after 4 hrs by rotarod test; format: toxicity, organism-based; parameters: dose 300 mg/kg, route intraperitoneal; conditions: in vivo; in short: as §1
[18] = system: Rattus norvegicus; assay: Anticonvulsant activity in Sprague-Dawley albino rat assessed as protection against maximal electroshock-induced seizures at 30 mg/kg, po after 1 hr; format: functional, organism-based; parameters: dose 30 mg/kg
In short: (§2)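 Rats dosed orally. Anti-MES protection was scored as animals protected over animals tested at each time after dosing. Neurotoxicity was scored as motor impairment or sedation, as animals affected over animals tested.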

[19] = system: Rattus norvegicus; assay: Anticonvulsant activity in Sprague-Dawley albino rat assessed as protection against maximal electroshock-induced seizures at 30 mg/kg, po after 2 hrs; format: functional, organism-based; parameters: dose 30 mg/kg; in short: as §2
[20] = system: Rattus norvegicus; assay: Anticonvulsant activity in Sprague-Dawley albino rat assessed as protection against maximal electroshock-induced seizures at 30 mg/kg, po after 4 hrs; format: functional, organism-based; parameters: dose 30 mg/kg; in short: as §2
[21] = system: Rattus norvegicus; assay: Neurotoxicity in Sprague-Dawley albino rat assessed as minimal motor impairment at 30 mg/kg, po by rotarod test; format: toxicity, organism-based; parameters: dose 30 mg/kg, route oral; conditions: in vivo; in short: as §2
[22] = system: Rattus norvegicus; assay: Neurotoxicity in pilocarpine-induced status epilepticus Sprague-Dawley albino rat model assessed as minimal motor impairment at 100 mg/kg, ip after 0.25 hr by rotarod test; format: toxicity, organism-based; parameters: dose 100 mg/kg, route intraperitoneal; conditions: in vivo
[23] = system: Rattus norvegicus; assay: Neurotoxicity in pilocarpine-induced status epilepticus Sprague-Dawley albino rat model assessed as minimal motor impairment at 300 mg/kg, ip after 0.25 hr by rotarod test; format: toxicity, organism-based; parameters: dose 300 mg/kg, route intraperitoneal; conditions: in vivo
In short: (§3)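 Rat pilocarpine status epilepticus model: test carbamate given at 0 or 30 min after the first observed Racine stage 3 motor seizure, which marks SE onset. Neurotoxicity was scored within the same model.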

[24] = system: Rattus norvegicus; assay: Neurotoxicity in pilocarpine-induced status epilepticus Sprague-Dawley albino rat model assessed as minimal motor impairment at 30 mg/kg, ip after 0.25 hr by rotarod test; format: toxicity, organism-based; parameters: dose 30 mg/kg, route intraperitoneal; conditions: in vivo; in short: as §3
[25] = system: Rattus norvegicus; assay: Neurotoxicity in pilocarpine-induced status epilepticus Sprague-Dawley albino rat model assessed as minimal motor impairment at 100 mg/kg, ip after 0.5 hrs by rotarod test; format: toxicity, organism-based; parameters: dose 100 mg/kg, route intraperitoneal; conditions: in vivo
[26] = system: Rattus norvegicus; assay: Neurotoxicity in pilocarpine-induced status epilepticus Sprague-Dawley albino rat model assessed as minimal motor impairment at 300 mg/kg, ip after 0.5 hrs by rotarod test; format: toxicity, organism-based; parameters: dose 300 mg/kg, route intraperitoneal; conditions: in vivo; in short: as §3
[27] = system: Rattus norvegicus; assay: Neurotoxicity in pilocarpine-induced status epilepticus Sprague-Dawley albino rat model assessed as minimal motor impairment at 30 mg/kg, ip after 0.5 hrs by rotarod test; format: toxicity, organism-based; parameters: dose 30 mg/kg, route intraperitoneal; conditions: in vivo; in short: as §3
[28] = system: Rattus norvegicus; assay: Neurotoxicity in pilocarpine-induced status epilepticus Sprague-Dawley albino rat model assessed as minimal motor impairment at 300 mg/kg, ip after 1 hr by rotarod test; format: toxicity, organism-based; parameters: dose 300 mg/kg, route intraperitoneal; conditions: in vivo; in short: as §3
[29] = system: Rattus norvegicus; assay: Neurotoxicity in pilocarpine-induced status epilepticus Sprague-Dawley albino rat model assessed as minimal motor impairment at 30 mg/kg, ip after 1 hr by rotarod test; format: toxicity, organism-based; parameters: dose 30 mg/kg, route intraperitoneal; conditions: in vivo; in short: as §3
[30] = system: Rattus norvegicus; assay: Neurotoxicity in pilocarpine-induced status epilepticus Sprague-Dawley albino rat model assessed as minimal motor impairment at 100 mg/kg, ip after 2 hrs by rotarod test; format: toxicity, organism-based; parameters: dose 100 mg/kg, route intraperitoneal; conditions: in vivo
[31] = system: Rattus norvegicus; assay: Neurotoxicity in pilocarpine-induced status epilepticus Sprague-Dawley albino rat model assessed as minimal motor impairment at 300 mg/kg, ip after 2 hrs by rotarod test; format: toxicity, organism-based; parameters: dose 300 mg/kg, route intraperitoneal; conditions: in vivo; in short: as §3
[32] = system: Rattus norvegicus; assay: Neurotoxicity in pilocarpine-induced status epilepticus Sprague-Dawley albino rat model assessed as minimal motor impairment at 30 mg/kg, ip after 2 hrs by rotarod test; format: toxicity, organism-based; parameters: dose 30 mg/kg, route intraperitoneal; conditions: in vivo; in short: as §3
[33] = system: Rattus norvegicus; assay: Neurotoxicity in pilocarpine-induced status epilepticus Sprague-Dawley albino rat model assessed as minimal motor impairment at 100 mg/kg, ip after 4 hrs by rotarod test; format: toxicity, organism-based; parameters: dose 100 mg/kg, route intraperitoneal; conditions: in vivo
[34] = system: Rattus norvegicus; assay: Neurotoxicity in pilocarpine-induced status epilepticus Sprague-Dawley albino rat model assessed as minimal motor impairment at 300 mg/kg, ip after 4 hrs by rotarod test; format: toxicity, organism-based; parameters: dose 300 mg/kg, route intraperitoneal; conditions: in vivo; in short: as §3
[35] = system: Rattus norvegicus; assay: Neurotoxicity in pilocarpine-induced status epilepticus Sprague-Dawley albino rat model assessed as minimal motor impairment at 30 mg/kg, ip after 4 hrs by rotarod test; format: toxicity, organism-based; parameters: dose 30 mg/kg, route intraperitoneal; conditions: in vivo; in short: as §3
[36] = system: Mus musculus; assay: Anticonvulsant activity in albino CF1 mouse assessed as protection against maximal electroshock-induced seizures at 100 mg/kg, ip after 0.5 hrs; format: functional, organism-based; parameters: dose 100 mg/kg; in short: as §1
[37] = system: Rattus norvegicus; assay: Anticonvulsant activity in ip dosed Sprague-Dawley albino rat assessed as protection against pilocarpine-induced status epilepticus after 0.5 hrs; format: functional
In short: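 Pilocarpine status epilepticus model in rats. Number and severity of convulsive seizures were observed behaviourally.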

[38] = system: Rattus norvegicus; assay: Anticonvulsant activity in Sprague-Dawley albino rat assessed as protection against maximal electroshock-induced seizures at 30 mg/kg, po after 30 mins; format: functional, organism-based; parameters: dose 30 mg/kg; in short: as §2
[39] = system: Rattus norvegicus; assay: Neurotoxicity in pilocarpine-induced status epilepticus Sprague-Dawley albino rat model assessed as minimal motor impairment at 100 mg/kg, ip after 1 hr by rotarod test; format: toxicity, organism-based; parameters: dose 100 mg/kg, route intraperitoneal; conditions: in vivo

Compound | Activity [1] | Activity [2] | Activity [3] | Activity [4] | Activity [5] | Activity [6] | Activity [7] | Activity [8] | Activity [9] | Activity [10] | Activity [11] | Activity [12] | Activity [13] | Activity [14] | Activity [15] | Activity [16] | Activity [17] | Activity [18] | Activity [19] | Activity [20] | other results
CC(COC(N)=O)CC(C)(C)C (racemic) | inactive | inactive | Active | inactive | inactive | inactive | inactive | Active | inactive | inactive | Active | Non-toxic | Non-toxic | Toxic | Non-toxic | Non-toxic | Non-toxic | inactive | inactive | inactive | Activity [21]: Non-toxic; Activity [22]: Toxic; Activity [23]: Toxic; Activity [24]: Non-toxic; Activity [25]: Toxic; Activity [26]: Toxic; Activity [27]: Non-toxic; Activity [28]: Toxic; Activity [29]: Non-toxic; Activity [30]: Non-toxic; Activity [31]: Toxic; Activity [32]: Non-toxic; Activity [33]: Non-toxic; Activity [34]: Non-toxic; Activity [35]: Non-toxic
CCCC(CCC)COC(=O)NC1CCCCC1 | inactive | inactive | inactive | inactive | inactive | inactive | inactive | inactive | inactive | inactive | inactive | Non-toxic |  |  | Non-toxic | Non-toxic | Non-toxic |  |  |  | Activity [36]: inactive
CCCC(C(N)=O)C(C)CC (stereo not given) |  |  |  |  |  |  |  |  |  |  |  |  |  |  |  |  |  |  |  |  | ED50 [37]: 84 mg/kg
CCCCC(CC)COC(N)=O (racemic) | inactive | inactive | Active | inactive | inactive | inactive | inactive | Active | inactive | inactive | Active | Non-toxic | Non-toxic | Toxic | Non-toxic | Non-toxic | Non-toxic | inactive | inactive | inactive | Activity [36]: Active; Activity [38]: inactive; Activity [21]: Non-toxic; Activity [22]: Non-toxic; Activity [23]: Toxic; Activity [25]: Non-toxic; Activity [26]: Toxic; Activity [39]: Non-toxic; Activity [28]: Toxic; Activity [30]: Non-toxic; Activity [31]: Toxic; Activity [33]: Non-toxic; Activity [34]: Toxic
